Only some compounds are listed: those with a hit (about 2.2% of all), similar ones and a draw of the others.
CHRM5 antagonist: blocks acetylcholine activation of human M5 receptor; inhibition, % at 3 µM; AID 624040; CHO-hM5 cells, Fluo-8 calcium fluorescence, ACh EC80; 0.59% of 360,000 active;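 active means inhibition above a per-plate cutoff, the mean of that plate's test compounds plus 3 SD, cut at about 27% in these data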
M5 ag: CHRM5 agonism in calcium assay | CHO-K1 hM5 cells, Fluo-8 calcium fluorescence; 0% DMSO wells, 100% maximal acetylcholine response | 0.19% of 360,000 active | activation, % at 3 µM;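 active means activation above the run's mean over test compounds plus 3 SD, cut at about 23% in these data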;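 further: signal is peak over basal fluorescence ratio across the kinetic read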
CHRM1 agonist: activates human CHRM1 receptor. CHO-K1 hM1, Fluo-8 calcium fluorescence, agonist mode; 0% DMSO, 100% acetylcholine EC100. activation, % at 3 µM. 0.33% of 360,000 active. AID 588814;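 active means activation above the run's mean compound activation plus 3 SD, cut at about 16% in these data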;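 further: peak over basal fluorescence ratio within a 140 s kinetic read after compound addition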
Target sequence (P11229 whole entry, looked up): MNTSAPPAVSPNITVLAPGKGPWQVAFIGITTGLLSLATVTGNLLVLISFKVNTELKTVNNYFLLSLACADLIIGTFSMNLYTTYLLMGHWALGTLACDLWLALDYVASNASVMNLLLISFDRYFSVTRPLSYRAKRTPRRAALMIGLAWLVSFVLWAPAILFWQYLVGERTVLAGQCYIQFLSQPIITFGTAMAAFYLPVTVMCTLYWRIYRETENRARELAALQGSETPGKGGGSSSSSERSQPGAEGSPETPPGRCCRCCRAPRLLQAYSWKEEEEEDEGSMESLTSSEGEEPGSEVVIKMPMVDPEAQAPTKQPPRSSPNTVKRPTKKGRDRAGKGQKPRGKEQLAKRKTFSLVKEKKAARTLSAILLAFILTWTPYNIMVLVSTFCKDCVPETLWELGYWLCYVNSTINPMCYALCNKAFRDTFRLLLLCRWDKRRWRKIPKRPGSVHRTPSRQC
M5 PAM: CHRM5 positive allosteric modulation. P08912. CHO-K1 hM5, Fluo-8 calcium, ACh EC20 PAM; 0% = ACh EC20, 100% = ACh EC100. activation, % at 3 µM. 0.3% of 360,000 active. AID 624038;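 active means activation above the run cutoff, the mean activation of all test compounds plus 3 SD, cut at about 18% in these data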
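Assay system: CHO-K1 hM5 cells / Incubation: Fluo-8 loading 80 min at 37 °C plus 30 min room temperature / Technique: Fluo-8 calcium dye fluorescence, kinetic read / Repeats: single replicate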
M1 antag: human CHRM1 antagonism; P11229; inhibition, % at 3 µM; AID 588852; CHO-K1 hM1, Fluo-8 calcium fluorescence, ACh EC80 antagonist; 1.3% of 360,000 active;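 active means percent inhibition above its own plate's cutoff, namely the mean of that plate's compound wells plus 3 SD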;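 further: peak over basal fluorescence ratio during 140 s after agonist addition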
CHRM1 PAM: positive allosteric modulators of human M1 muscarinic receptor; CHO-K1 hM1, Fluo-8 calcium fluorescence, ACh EC20; 0% = ACh EC20, 100% = maximal ACh; activation, % at 3 µM; 0.088% of 360,000 active; AID 588819; in the data active means activation above about 19%, passing the limit was not always enough
Numbers stand for hits; n = inactive.

SMILES	CHRM5 antagonist	M5 ag	CHRM1 agonist	M5 PAM	M1 antag	CHRM1 PAM
CN(CC(=O)Nc1cccc(F)c1)CC(=O)N1CCCCC1	n	n	n	n	n	n
c1ccc(Cn2c(-c3ccccc3)c[n+]3c2SCCC3)cc1	96.2	n	n	n	98.1	n
Cc1cc(N/N=C/c2ccncc2)c([N+](=O)[O-])cc1[N+](=O)[O-]	n	n	n	n	n	n
Cc1occc1C(=O)N/N=C/c1ccc(N(C)C)cc1	n	n	n	20.1	n	n
CCCS(=O)(=O)N1CCN(C(=O)c2ccco2)CC1	n	n	n	19.0	n	n
Cn1c(=O)c2[nH]c(-c3ccc(S(=O)(=O)O)cc3)nc2n(C)c1=O	n	68	29	n	n	n
Cc1ccccc1OCC(=O)NCCCNC(=O)c1ccncc1	n	n	n	n	n	28.4
Cc1noc(C)c1S(=O)(=O)N1CCN(S(=O)(=O)c2ccccc2C#N)CC1	n	n	n	n	n	n
COc1ccc(C(=O)O/N=C2\CCS(=O)(=O)c3sccc32)cc1	36	n	n	n	n	n
CC(=O)c1c(C)[nH]c(C(=O)OCc2ccccc2)c1C	n	n	n	n	n	n
CC(=O)Nc1ccc(S(=O)(=O)N2CCN(CC(O)COc3ccc4ccccc4c3)CC2)cc1 (configuration not stated)	n	n	n	n	34.1	n
CCc1ccc(/C=N/NC(=O)c2nnn(-c3nonc3N)c2C(C)C)cc1	n	n	33	n	n	n
C(=N\Nc1cc(N2CCCCC2)ncn1)/c1ccco1	n	n	n	n	n	n
COc1cc(S(=O)(=O)N2CCN(C(=O)c3ccco3)CC2)c(OC)cc1C	n	n	n	n	78.0	n
CCCC(=O)Nc1ccc2c(c1)nc(CCN1CCN(c3ccccn3)CC1)n2C	n	n	n	n	n	n
CCCCC(=O)Nc1ccc(NC(=O)c2ccccc2[N+](=O)[O-])cc1OC	n	n	n	n	n	n
COc1ccccc1-n1cc([C@@H]2C[C@H]3CN(c4ccccc4)C(=O)[C@]34CCCN24)cn1	n	n	n	n	n	n
CCS(=O)(=O)c1ccc(O)c(NC(=O)CCCC(=O)O)c1	n	n	n	n	n	n
Cc1cc(NC(=O)CCCn2ccc([N+](=O)[O-])n2)n(Cc2ccc(F)cc2)n1	n	n	n	n	n	n
Cc1cccc(N=[N+]([O-])c2cccc(C)n2)n1	n	n	n	n	n	n
O=C(Nc1ccccc1)C(Cc1ccccc1)c1ccccc1 (configuration not stated)	n	n	n	n	n	n
COCCN1Cc2cccc(C(=O)Nc3cc(C)cc(C)c3)c2C1=O	n	n	n	n	n	n
Cc1ccccc1C(=O)Nc1cccc(NC(=S)NC(=O)c2cccs2)c1	n	n	n	n	n	n
Cc1ccc(C(=O)CCC(=O)Nc2ncccc2C)cc1	n	n	n	19.2	n	n
Cc1nc2c(OCc3ccc(C#N)cc3)cccn2c1N(C)C(=O)CCC1CCCC1	n	n	n	n	40	n
SMILES	CHRM5 antagonist	M5 ag	CHRM1 agonist	M5 PAM	M1 antag	CHRM1 PAM
Clc1ccc(OCCCCN2CCCCC2)cc1	n	n	n	n	n	n
COc1ccc(NC(=O)N(C)C[C@@H]2OCc3cnnn3CCCC(=O)N([C@@H](C)CO)C[C@H]2C)cc1	n	n	n	n	n	n
CC1CCCN(S(=O)(=O)c2ccc(Cl)s2)C1 (configuration not stated)	n	n	n	19.1	n	n
O=C(CCc1ccccn1)N1CCCC(Nc2cccc(F)c2)C1 (configuration not stated)	n	n	27.1	n	n	n
COc1ccc(-c2cn(-c3ccc(C)cc3)c(=O)n2CC(=O)Nc2cccc(F)c2)cc1	n	n	n	25.9	n	n
N=C(N)SCc1ccccn1	n	n	29.9	n	n	n
O=C(O)c1ccccc1COc1ccccc1Cl	n	n	n	n	n	n
CC(=O)OCCCN(C)CC/C=C1/c2ccccc2CSc2ccccc21	n	n	n	n	74	n
C[C@H]1CN([C@@H](C)CO)C(=O)c2cccc(NC(=O)Nc3ccc(C(F)(F)F)cc3)c2O[C@H]1CN(C)C	n	n	n	20.5	n	26.5
COc1cccc(C(=O)Nc2ccc(S(=O)(=O)NCc3ccco3)cc2)c1	n	n	n	n	n	n
COc1ccccc1NC(=O)N1CCc2[nH]c3ccc(Cl)cc3c2C1	n	n	21.9	n	n	n
COc1ccc(C(=O)Oc2cccc(Nc3ncnc4ccccc34)c2)cc1OC	n	n	n	n	n	n
O=C(NNC1=NCCCCC1)c1cccc([N+](=O)[O-])c1	n	n	n	19	n	n
Cc1ccc(OCC(=O)Nc2cc(S(=O)(=O)N3CCCCC3)ccc2N2CCN(C)CC2)c(C)c1	n	n	n	n	n	n
Cc1ccc(Cc2c(C)nc3nc(SCC(=O)NCCCN4CCCC4)nn3c2C)cc1	n	n	n	n	28.8	n
CS(=O)(=O)c1ccc(NC(=O)c2cc3c(cc2Cl)N2CCCCCC2=NS3(=O)=O)cc1	n	n	n	n	n	n
COc1cccc(C(=O)C2CCCN(Cc3cccc(-n4nc(C)cc4C)c3)C2)c1 (configuration not stated)	n	n	n	n	60.3	n
Cc1cc(Cn2nnnc2-c2ccncc2)cc(C)c1O	n	n	n	n	n	n
CN(C)c1ccc(CNC(=O)c2ccc(CNc3c(N4CCCCC4)c(=O)c3=O)cc2)cc1	n	n	n	n	n	27
Cc1cc(NC2CCCCC2)nc(NCc2ccccc2)n1	30.1	n	n	n	35.4	n
NC(=O)c1nsc(C(=O)N(c2ccc3c(c2)OCO3)C(C(=O)NCC2CCCO2)c2ccc(F)cc2)c1N (configuration not stated)	n	n	n	19	n	n
OC(C#Cc1ccccc1)(c1ccccc1)c1ccccc1	n	n	n	n	n	n
Cc1noc(C)c1CSCC(=O)Nc1nc(-c2ccc(F)c(F)c2)cs1	n	n	n	n	35	n
COc1ccc(CNS(=O)(=O)c2ccc(-c3ccc(=O)[nH]n3)s2)cc1OC	n	n	n	n	n	n
O=[N+]([O-])c1ccc(NC(=S)NCCc2ccccc2)cc1	27	n	n	n	39	n
O=C(CCN1CCN(C(c2ccccc2)c2ccccc2)CC1)N/N=C/c1ccc(O)cc1O	n	n	n	n	n	n
O=S(=O)(/C=C/c1ccccc1)N1CCOCC1	n	n	n	n	n	n
